Measurements: PMC11589143 (Nature Communications, 2024)
pKd: −log10 of the molar value.

Experiments:
His-tagged WT Mina53 = assay: In vitro demethylation, dot blotting, WT Mina53; format: biochemical; details: 2 h at 37 °C, cofactors
[1] = tested on: mutant Mina53 (D329A/D333A); assay: Microscale thermophoresis, mutant Mina53; format: binding; details: MST; D333A/D329A mutant vs WT; n=3 independent assays
Outline: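 His-tagged Mina53 was titrated from 3 nM to 0.1 mM against 25 nM FITC-labelled H4R3me2a peptide. Mixtures were incubated 15 min in 30 mM Hepes, 150 mM NaCl, pH 7.5, then loaded into glass capillaries for microscale thermophoresis. KD was fitted from the thermophoresis response.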

[2] = tested on: catalytically inactive mutant Mina53; assay: LC-MS of in vitro demethylation products, mutant Mina53; format: biochemical; details: high-resolution MS
Outline: (§1)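 Reaction mixtures were brought to 0.2% TFA and 2% acetonitrile (final) and desalted on C18 ZipTips (activated in 80% acetonitrile/0.1% TFA, equilibrated in 0.1% TFA). Separation was on an HSS T3 UPLC column with 0.1% formic acid in water versus acetonitrile/0.1% formic acid. Detection used positive-mode ESI TOF MS scanning 400-1500 m/z, and relative peptide abundance was compared.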

WT Mina53 = assay: LC-MS of in vitro demethylation products, WT Mina53; format: biochemical; details: high-resolution MS
Outline: as §1

[3] = tested on: inactive mutant (H179Y/D181G/H240Y) of Mina53; assay: In vitro demethylation, dot blotting, inactive mutant Mina53; format: biochemical; details: 2 h at 37 °C, cofactors
Mina53 = Mina53 (Homo sapiens, UniProt Q8IUF8); assay: Formaldehyde release assay; format: biochemical; details: AAPT (modified NASH), ex 355 nm / em 470 nm
Chain of Mina53 (Q8IUF8 whole entry): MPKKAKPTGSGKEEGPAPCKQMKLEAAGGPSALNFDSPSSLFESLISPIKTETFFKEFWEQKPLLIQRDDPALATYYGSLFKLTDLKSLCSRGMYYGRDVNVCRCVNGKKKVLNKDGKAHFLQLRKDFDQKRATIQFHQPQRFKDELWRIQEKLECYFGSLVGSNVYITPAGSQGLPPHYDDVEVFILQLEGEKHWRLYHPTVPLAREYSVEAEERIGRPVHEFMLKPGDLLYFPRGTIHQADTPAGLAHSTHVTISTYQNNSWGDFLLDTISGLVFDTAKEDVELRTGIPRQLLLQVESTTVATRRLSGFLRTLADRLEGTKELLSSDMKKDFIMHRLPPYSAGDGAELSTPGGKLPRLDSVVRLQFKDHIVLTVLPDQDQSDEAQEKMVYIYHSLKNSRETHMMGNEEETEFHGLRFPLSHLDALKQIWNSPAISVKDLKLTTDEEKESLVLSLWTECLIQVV
Outline: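 After the demethylation reaction, samples were TCA-precipitated and 1% Tris buffer was added. An equal volume of AAPT buffer was added to the supernatant and incubated 30 min at room temperature. Formaldehyde was quantified against a standard curve from serial dilutions of 37% formaldehyde. Km and kcat were fitted to the Michaelis-Menten equation.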

His-tagged Mina53 = assay: Pulldown of synthetic H4R3 peptides with purified His-tagged Mina53; format: binding; details: H4R3 peptides with different R3 modifications
[4] = target: FITC-conjugated H4R3me2a peptide; assay: MST
[5] = tested on: HEK293T nuclear proteins (H4R3me2a interactors); assay: Proteome-wide photoaffinity capture, dimethyl labelling, LC-MS; format: binding, Homo sapiens; details: |log2 fold change| > 2, P < 0.05; vs peptide without pLeu
Outline: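 HEK293T cells were lysed in RSB buffer and crude nuclei resuspended in crosslinking buffer (100 mM HEPES, 1.5 mM MgCl2, 150 mM KCl, pH 7.5). Nuclei received 100 µM biotinylated pLeu peptide in the dark, then 365 nm UV on ice. After washing and sonication, proteins were captured on streptavidin and washed stringently. Only proteins quantified in both replicates were kept, with two-tailed unpaired t-test P-values.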

Chain of His-tagged Mina53 (Myc-induced nuclear antigen 53), wild type (Q8IUF8 whole entry): as above

In the case of “SGR(Me2a)GKGGKGLGKGGAKRHRKVGGK(Biotin) [H4R3me2a]”, the “Dot-blot signal change with WT Mina53” value (His-tagged WT Mina53) was “drastically decreased”, the “Binding affinity of mutant Mina53” value [1] was “drastic loss of binding” and the “Peptide peak shift with mutant Mina53” value [2] was “not mutant Mina53”. The “Peptide peak shift (to mono-methylated peptide)” value (WT Mina53; WT Mina53) was 14 Da, the “Dot-blot signal change with mutant Mina53” value [3] was “not mutant Mina53” and the “turn-over rate (kcat)” value (Mina53) was 0.37 ± 0.08 s⁻¹.

For “SGR(Me1)GKGGKGLGKGGAKRHRKVGGK(Biotin) [H4R3me1]”, the “Dot-blot signal change with WT Mina53” value (His-tagged WT Mina53) was “drastically decreased”, the “Appearance of non-methylated peptide” value (WT Mina53; H4R3me1 peptide as substrate) was “modest non-methylated peptide appearance” and the “Dot-blot signal change with mutant Mina53” value [3] was “not mutant Mina53”.

For “SGR(Me2s)GKGGKGLGKGGAKRHRKVGGK(Biotin) [H4R3me2s]”, the “Amount of peptide pulled down by Mina53” value (His-tagged Mina53) was “in the smallest amount”.

With APATGGV-Kme3-KPHRYRP(Biotin) [H3K36me3] the “Dot-blot signal change with WT Mina53” value (His-tagged WT Mina53) was “modestly decreased” and the “Dot-blot signal change with mutant Mina53” value [3] was “not mutant Mina53”.

“His-tagged Mina53 (Myc-induced nuclear antigen 53), wild type (from UniProt Q8IUF8 1-465) (enzyme)” showed a pKd [4] of 4.56.

In the case of “pLeuGRme2aGKGGKGLGKGGAKKbio-NH2 [H4R3me2a-pLeu-biotin]”, the “Enrichment of SND1, SMNDC1 and PRMT1 in pLeu-containing peptide sample” value [5] was “enriched”.
